Insulin prom inh = TRM-6 insulin promoter activity inhibition | TRM-6 cells (human fetal islet line), insulin promoter-eGFP reporter, imaging; reporter expression induced with tamoxifen | inhibition, % at 2 µM | actives 0.9% (n = 130,000) | AID 1273;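 active means inhibition above the mean plus 3 SD, with well images judged a real hit on visual review, cut at about 60% in these data, passing the limit was not always enough; inconclusive means inhibition over the cutoff but images rejected on review; inactive means inhibition not above the cutoff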
Yeast life ext = yeast lifespan extension; AID 775; inhibition of the nicotinamide effect, % at 10 µM; S. cerevisiae growth with nicotinamide, OD615; deaD strain in restrictive glucose medium; actives 0.68% (n = 130,000);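 active means inhibition above a set limit, placed 3 SD over the median of all compounds, cut at about 26% in these data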;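 further: 0% = nicotinamide-treated wells and 100% = cells grown without nicotinamide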
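assay system = DeaD-strain S. cerevisiae | measured by = absorbance at 615 nm | probe or stimulus = nicotinamide 1.5 mM | buffer or medium = CSMM-D glucose medium, restrictive | times = 48 h at 30 °C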
RAM network inh = blocks the yeast RAM network; S. cerevisiae dse1pr::URA3 reporter, 5-FOA growth OD615, 2 d; analog-sensitive cbk1-as2 kinase mutant strain; inhibition, % at 50 µM; actives 1.8% (n = 190,000); AID 868;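 active means inhibition above a set limit, 3 SD over mean compound inhibition, cut at about 8.4% in these data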;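 further: 0% = DMSO-only wells with no growth and 100% = 10 µM 1-NA-PP1 full growth; inhibition rescues growth on 5-FOA so higher OD means more RAM inhibition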
Ins promoter up = MIN6 insulin promoter up-regulation; z-score at 5 µM; MIN6 insulin promoter-GFP reporter, high-content imaging; active compounds read high; actives 0.3% (n = 190,000);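 active means z-score above 3 at 5 µM with at least 500 cells counted in the well; inconclusive means wells under 500 cells, flagged as cytotoxic or low count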
BB579 growth dn = yeast BB579 growth reduction in restrictive medium | S. cerevisiae BB579 growth, OD615, 48 h | inhibition, % at 10 µM | actives 0.51% (n = 140,000) | AID 804;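 active means inhibition above a set limit, 3 SD over the mean compound inhibition, cut at about 44% in these data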
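Test system: S. cerevisiae DeaD strain BB579 yeast; Medium: restrictive CSMM-D medium; Compound: one dose, 10 µM compound with 0.25% DMSO; Incubation: 4 h cell preincubation, 48 h compound exposure, 30 °C humidified; Signal: OD at 615 nm; Benchmarks: amphotericin B at 10 µg/mL as positive control.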
* marks the source's active call; other numbers are inactive results; ? = inconclusive; . = no result given. An excerpt weighted towards active compounds, which were near 3% of everything screened.

SMILES	Insulin prom inh	Yeast life ext	RAM network inh	Ins promoter up	BB579 growth dn
CCOc1ccc(/C=C/C(=O)Nc2cccc(C(C)=O)c2)cc1	-10	-2	9.7*	-0.33	-39
Cc1cc(C(F)(F)F)c(C#N)c(N2CCOCC2)n1	0	-5	0	0.2	-11
O=C(OCn1ncc(Cl)c(Cl)c1=O)c1ccccc1Cl	-179	-16	-1	.	66*
Cc1nnc(SCC(=O)Nc2ccccc2C(=O)NC2CC2)s1	-13	-1	0	0.16	-9
COc1cccc(C(=O)Nc2nc(-c3ccncc3)cs2)c1	76*	.	0	-0.05	.
COc1cc(C)c(NC(=S)NCCCN2CCOCC2)cc1OC	.	.	0	-0.56	.
CCCN1C(=O)/C(=C/c2ccc(N3CCOCC3)cc2)NC1=S	.	.	6	.	.
Cc1cccc(-[n+]2c(C)cc(C)c3c(=O)[nH]c(=O)[nH]c32)c1	.	-2	0	1.1	-42
Cc1cc(SCC(=O)c2cccs2)nc2c(C)cccc12	21	-13	8.9*	-0.76	-45
COc1ccc(OCC(=O)Nc2sc3c(c2C(=O)NCC2CCCO2)CCC3)cc1 (stereo not given)	-62	3	9.0*	.	-12
Cc1ccc(-c2nc(SCC(=O)Nc3cc(S(=O)(=O)N4CCCCC4)ccc3Cl)n[nH]2)cc1	-57	5	9.5*	-1.8	-32
CCOc1ccc2nc(-c3ccc(OC)c(OC)c3)cc(C(=O)O)c2c1	30	51*	7	0.14	-12
Cc1cc(C)n(-c2ccc(OCC(=O)O)nn2)n1	-10	62	2	3.3*	-55
CCCn1c(N)c(N(CCOC)C(=O)/C=C/c2ccc(C(=O)OC)cc2)c(=O)[nH]c1=O	30	.	0	0.31	.
Cn1c(=O)[nH]c(=O)c2c1nc(N1CCCCCC1)n2CC(N)=O	56	.	0	.	-2
CN(C)c1ccc(-c2nn3c(C4CCCCC4)nnc3s2)cc1	.	-16	8.6*	-0.11	-26
CCOc1ccc(/C=C/C(=O)c2ccc(-c3ccccc3)cc2)cc1	.	3	8.9*	0.17	-44
CNC(=S)NNC(=O)c1sccc1OCc1ccc(Cl)cc1Cl	.	-18	2	0.5	-21
Nc1nc2sc3c(c2c(=O)s1)CCCC3	8	-21	-1	-0.31	53*
N#Cc1sc2nc(-c3cccs3)cc(-c3ccc(Cl)cc3)c2c1N	.	-25	5	-0.14	-3
O=C(NN1C(=O)/C(=C/C=C/c2ccccc2)SC1=S)c1ccncc1	.	.	9.3*	-0.16	.
Cc1cc(Oc2ccc3ccccc3c2)nc(SCC(=O)c2ccccc2)n1	13	5	11*	-1	-36
Cc1ccc(C(=O)N/C(=C\c2ccc(-c3ccc([N+](=O)[O-])cc3)o2)C(=O)NC2CCS(=O)(=O)C2)cc1 (stereo not given)	.	5	5	-0.14	-37
Nc1oc2ccc(F)cc2c(=O)c1C=O	-40	27*	-1	1.4	-31
COc1ccccc1NC(=O)c1cc(S(=O)(=O)N2CCC3(CC2)OCCO3)ccc1F	21	-1	9.6*	0.73	-22
SMILES	Insulin prom inh	Yeast life ext	RAM network inh	Ins promoter up	BB579 growth dn
CCCCOc1ccc(-c2cc(C(F)(F)F)c(C#N)c(SCC(=O)O)n2)cc1	.	.	8.4*	.	.
COc1cccc(/C=N/NC(N)=S)c1OCc1ccccc1Cl	-25	2	8.8*	-0.42	-40
COc1ccc(C2OCC3(CO2)SC(=O)NC3=O)cc1 (stereo not given)	73*	-1	1	.	-50
CCc1nc2sc3c(O)cc(=O)[nH]c3c2cc1C	.	.	5	.	.
Cc1ccccc1NC(=S)c1nc2ccccc2[nH]1	97*	-6	-1	-0.92	50*
O=C1CN(C(=O)/C=C/c2ccco2)c2ccccc2N1	.	.	0	-0.77	.
CCOC(=O)c1c(-c2cccs2)csc1N	21	.	0	-0.14	.
Cc1ccc(C(=O)CSc2nc(-c3ccccc3)ccc2C#N)cc1	-130	-1	4	2.8	-31
CCOC(=O)C1=C(N)N(c2cc(S(=O)(=O)N3CCOCC3)ccc2Cl)C(=O)C1	-14	.	0	0.34	.
Brc1ccccc1-c1nnc(SCc2nc3ccccc3s2)o1	0	-4	8.6*	0.07	1
CCCc1nc2ccc([N+](=O)[O-])cc2[nH]1	.	.	1	-0.16	.
CCN1C(=O)CC(N2CCN(c3ccc(C(=O)c4ccncc4)cc3)CC2)C1=O (stereo not given)	70*	-6	2	0.02	-64
O=C(/C=C\c1ccc(-c2ccccc2)o1)c1ccccc1	.	15	9.6*	-0.12	-41
O=C(NCCc1ccccc1)C1CCN(C(=O)c2ccc([N+](=O)[O-])cc2)CC1	.	.	3	0.14	.
COc1ccc(C(CNC(=O)c2ccccc2C)N2CCCC2)cc1 (stereo not given)	-4	-8	3	0.08	6
Cn1c(=O)c2c(nc(N/N=C/c3ccc(OC(=O)c4ccco4)cc3)n2Cc2ccccc2)n(C)c1=O	11	3	7	-0.34	-12
Cc1[nH]c2ccc(-c3n[nH]c(=S)n3-c3ccc(Br)cc3)cc2c1C	29	.	10*	-0.16	.
O=C(O)c1nn(-c2ccccc2)nc1-c1nn(-c2ccccc2)nc1C(=O)O	.	-22	8.9*	2.8	7
CSCCC(NC(=O)c1ccc(Cl)cc1)C(=O)OCC(=O)Nc1cc(Cl)ccc1C#N (stereo not given)	14	-4	8.7*	-2.5	2
Cc1nc2c(Br)c(C)nn2c2c1CCC2	50	.	2	0.29	.
Cc1ccnc(SCc2cc(=O)c(OC(=O)c3ccco3)co2)n1	30	42*	0	-0.42	-18
COc1ccc(-c2cc(=O)oc3cc(OC(=O)C4CCCCC4)ccc23)cc1	31	4	11*	-0.59	-13
O=C(/C=C/c1ccccc1)c1cc(Br)ccc(=O)c1O	-16	-17	0	0.56	88*
CCCCN1CCCC1CNC(=O)c1cc(C#N)c2ccccc2c1OC (stereo not given)	.	.	.	0.65	.
Cc1cc(Nc2nn(C)c(N)c2C#N)ccc1F	.	.	2	6*	.
CC(Sc1nc(-c2ccccc2)cs1)C(=O)Nc1ccc(Cl)cn1 (stereo not given)	.	-3	9.5*	0	3
O=C(Nc1ccccc1)c1cccc(S(=O)(=O)Oc2ccc([N+](=O)[O-])cc2)c1	-16	-5	10*	0.31	-23

Source: PubChem BioAssay (several laboratories)
